Calb FLC: C. albicans growth inhibition with fluconazole, primary screen, CaCi-2 strain, Alamar Blue fluorescence | C. albicans CaCi-2 (fluconazole-resistant clinical isolate) + fluconazole, 48 h | growth inhibition, % (test concentration not listed) | actives 0.57% (n = 300,000) | AID 1979, 2009;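 active = growth inhibition above about 58% in most replicates, limit read from the data, passing the limit was not always enough; inconclusive = exactly half the replicates above a set limit; inactive = most replicates below a set limit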;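 note: all wells also contain fluconazole at 8 µg/ml as a sub-toxic cotreatment; 0% = median of DMSO wells and 100% = median of geldanamycin control wells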
HSF-1 act: HSF-1 activators, primary screen, NIH3T3-HGL cells, MG132 stress, luminescence, single point | activation, % at 9 µM | NIH3T3-HGL HSF-1 luciferase reporter, 8 h; 100% = twice DMSO control signal | actives 1.7% (n = 300,000);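 active = mean replicate activation of at least 50% with a set share of replicates each reaching 50%; inconclusive = only one of those two conditions met; inactive = mean below 50% and too few replicates reaching it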;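 note: 0% = median of the neutral control wells and 100% = twice that signal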
HIF act: HIF pathway transcriptional activators, primary screen, cell-based, U2OS HRE-luciferase, luminescence; U2OS HRE-luciferase reporter; normalized: DMSO 0%, desferrioxamine 100%; activation, % at 7.5 µM (by protocol); actives 0.32% (n = 300,000); AID 1910, 2009;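 active = mean activation of at least 10% of the iron chelator positive control signal, with at least half of replicates also reaching 10%; inconclusive = mean and replicate majority disagree about reaching 10%; inactive = mean and most replicates under 10%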
T cruzi inh: inhibitors of intracellular T. cruzi growth, primary screen, luminescence, NIH3T3 host cells | T. cruzi beta-gal in NIH3T3, 90 h | inhibition, % (test concentration not listed) | actives 1.4% (n = 300,000) | AID 1885, 2009;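 active = mean inhibition across valid replicates above about 55%, limit read from the data; inconclusive = mean below that limit but half or more replicates reach it; inactive = mean below it, under half of replicates reach it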;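 note: signal also drops with host cell toxicity which is not excluded here; 0% = plate median of DMSO wells and 100% = zero luminescence signal; higher percent means less beta-gal luminescence so fewer parasites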
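Assay system: NIH/3T3 fibroblasts plus reporter T. cruzi. Amount: NIH/3T3 cells, 5,000 per well. Buffer or medium: DMEM, 2% fetal bovine serum. Doses: compound pinned at 50 nL/well, DMSO. Schedule: ≥90 h infection period, 3 h prior cell attachment. Signal: luminescent β-galactosidase signal after 60 min lysis. Read-out: parasite load inhibition, %.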
HSF1 inh: HSF1 inhibitors in luciferase reporter cells, primary screen, cell-based, NIH3T3, luminescence | activity change, negative = inhibition, % at 7.5 µM (by protocol) | actives 0.77% (n = 300,000) | NIH3T3-HGL HSE-luciferase, MG132-induced, luminescence 8 h; active compounds read low;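 active = more than half of replicate wells show activity change below -50%, luminescence cut by over half; inconclusive = some wells, but at most half, below -50%; inactive = no replicate well below -50%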;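 note: luciferase reports HSF-1 transcriptional activity via heat shock element; 0% = median of DMSO wells and -100% = zero luminescence signal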
* hit, by the source's call; ? = inconclusive; . = no result shown. Only some compounds are listed: those with a hit (about 4.4% of all), similar ones and a draw of the others.

SMILES	Calb FLC	HSF-1 act	HIF act	T cruzi inh	HSF1 inh
c1ccc(CCNc2nc3ccccc3s2)cc1	-6.0	55.9*	3.6	8.5	27.2
COc1ccc(/C=C/C(=O)Nc2cc(C)nn2-c2nc3ccccc3[nH]2)cc1	1.7	189.6*	3.1	54.8*	143.6
CCOc1cc(CNc2ccccc2)cc(Br)c1OCC(=O)NC(C)(C)C	0.9	7.0	0.3	11.3	0.7
CN(C)/C=C(\c1cnc(Cl)s1)S(=O)(=O)c1ccccc1	-26.0	6.5	0.1	-17.9	2.7
CCOc1ccccc1N1CCN(c2nc(N)c(C#N)c(CC#N)c2C#N)CC1	23.0	5.7	0.0	44.1	-4.5
Clc1ccc(SCc2nc3ccccc3[nH]2)cc1	-0.2	55.9*	2.0	-4.5	30.7
COc1ccc(S(=O)(=O)N2CC(C)N(C(=O)N(C)C)C2C)cc1 (stereo unspecified)	8.7	5.7	-0.2	-13.3	-2.9
CCC1=C/C(=C/c2sc3ccccc3[n+]2CC)CC(C)(C)C1	?	47.9	0.0	23.6	36.0
CC(C)(C)n1nnnc1C(c1cccnc1)N1CCN(c2ccccc2)CC1 (stereo unspecified)	-4.0	-9.6	-0.1	54.9*	-0.5
Cc1ccc2nc3c(c(Nc4ccc(O)cc4)c2c1)CCC3	.	20.4	-0.8	62.3*	3.7
Cc1ccc(-c2nnc(SCC(=O)N/N=C/c3ccccc3C(=O)O)n2-c2ccc(C)cc2)cc1	0.6	-9.2	-0.6	1.1	-6.0
CS(=O)(=O)Oc1ccc2c(c1)O/C(=C\c1cccc([N+](=O)[O-])c1)C2=O	6.7	6.7	0.2	6.0	6.4
CCOC(=O)c1c(C)c(C(=O)Nc2ccc3c(c2)OCCO3)c(C)n1CC	-18.9	5.1	1.9	7.7	-6.9
O=c1cc(CN2CCN(Cc3ccccc3)CC2)c2cc(Cl)ccc2o1	-4.3	15.8	0.0	43.0	11.7
CCN(Cc1ccccc1)S(=O)(=O)c1ccc(C(=O)Nc2nnc(-c3ccccc3OC)o2)cc1	82.7*	-13.2	-8.3	62.0*	-10.4
N/C(=N\OC(=O)c1ccc(=O)n(Cc2ccccc2)c1)c1ccccn1	-3.7	10.4	1.6	-5.7	4.1
COc1ccccc1N(/N=C1\Sc2ccccc2C1=O)C(C)=O	-2.5	-67.6	-3.1	0.4	-67.8*
Cc1onc(-c2ccccc2)c1C(=O)NCc1ccccc1F	-0.2	-12.5	0.0	-7.7	-4.8
O=C(Nc1ccc(Br)cc1)c1cccc(OC(=S)N2CCOCC2)c1	3.5	3.2	0.3	-11.1	-2.4
C/C=C/c1ccc(OCCCCN2CC(C)CC(C)C2)c(OC)c1 (stereo unspecified)	-7.2	-17.1	0.1	54.7*	0.2
COc1ccc(CNCCNC(=O)c2ccco2)c(OC)c1OC	91.3*	-5.6	0.0	-7.7	6.1
Cc1ccc(NC(=O)c2ccc(Cl)cc2Cl)cc1O	1.9	6.5	2.5	6.2	6.1
C[C@H]1CC[C@]2(O[C@H](CCO)C[C@@H](O)[C@@H]2O)O1	8.1	-11.6	-3.8	-9.4	0.5
Cc1ccc(NC(=O)CCn2c(=O)[nH]c3ccsc3c2=O)cc1C	-6.7	29.7	0.2	6.0	5.0
COC(=O)CC/C(O)=C1/C(=N)CC(C)(C)CC1=O	4.2	58.4*	-2.0	-8.6	22.9
SMILES	Calb FLC	HSF-1 act	HIF act	T cruzi inh	HSF1 inh
COc1ccc(-c2cn[nH]c2-c2ccc(OCc3ccc([N+](=O)[O-])cc3)cc2O)cc1OC	-10.5	56.6*	-0.3	52.3	29.5
O=S1(=O)c2cccc3cccc(c23)N1Cc1nnc(-c2ccccc2Br)o1	7.0	73.4*	-9.2	3.7	54.9
O=C(CSc1nnc(-c2ccncc2)n1CC1CCCO1)Nc1nccs1 (stereo unspecified)	-11.9	-12.7	-0.1	6.5	-8.0
Nc1cc(Cl)nnc1Cl	0.4	41.5	0.5	-5.2	0.1
Cc1cccc(CS(=O)(=O)c2ncc(Cl)c(C(=O)Nc3nnc(C(C)C)s3)n2)c1	-1.1	-77.8	-1.4	-18.8	-73.0*
Cc1ccccc1-c1noc(-c2ccc(O)cc2)n1	-25.3	53.0*	.	-18.0	19.2
COc1ccc(C(=O)Nn2c(SCC(=O)NC3CCCCC3)nc3ccccc3c2=O)cc1	-47.0	-73.1	-1.5	-9.9	-64.3*
COc1cc(OC)c(OC)cc1/C=N/NC(=S)NCC1CCCO1 (stereo unspecified)	2.5	-75.7	-0.1	-22.5	-69.9*
CCOc1ccc(NCc2cccn2-c2nnc(N3CCC(C(=O)NCCCN4CCCCC4)CC3)s2)cc1	-6.4	-67.6	0.1	0.2	-57.4*
CC1CCN(S(=O)(=O)N2CCC(C(=O)NCCC3=CCCCC3)CC2)CC1	-19.6	6.9	-0.2	1.6	-6.4
Cc1cccc(N(Cc2cc(=O)[nH]c3ccccc23)C(=O)CCl)c1	6.0	6.8	2.3	15.9	0.3
CCC(Sc1nc(-c2ccccc2)c(-c2ccccc2)[nH]1)C(=O)O (stereo unspecified)	9.1	2.4	-1.1	-5.2	-1.0
Cc1ccc(NC(=O)CCSc2nnc(C)o2)cc1	3.5	-24.0	0.9	-6.0	-7.3
Cc1oc(-c2ccc3c(c2)OCCO3)cc1C(=O)O	9.3	-72.8	0.4	-4.2	-72.0*
Cc1cc(C)nc(NS(=O)(=O)c2ccc(NS(=O)(=O)c3ccsc3)cc2)n1	7.8	-6.5	-0.2	11.5	-9.0
CCOC(=O)C1(CCOc2ccccc2)CCN(Cc2ccc(OCC)c(CO)c2)CC1	-5.7	9.5	0.9	38.3	-3.6
COc1cc(/C=C(\C#N)c2nc3ccccc3s2)cc([N+](=O)[O-])c1O	87.9*	19.0	0.0	18.7	2.2
CCn1cc(CN2CCCC(C(=O)c3ccc(-c4ccccc4)c(F)c3)C2)cn1 (stereo unspecified)	-2.2	-8.9	0.2	55.4*	-2.8
O=C(CCNS(=O)(=O)c1ccc(Br)s1)NC1CCCC1	-26.0	7.7	-0.4	7.2	-5.4
COc1cccc(/C=N/NC(=O)N/N=C/c2cccc(OC)c2O)c1O	13.8	-2.6	2.9	4.3	-4.1
Cc1ccc(O)c(CNc2cccc3cccnc23)c1	0.9	15.0	-0.6	3.1	9.5
C/C(=N\N=C(c1ccccc1)c1ccccc1)c1cccs1	-12.0	2.6	0.5	15.2	3.2
C=CCN=c1scc(-c2ccccc2)n1/N=C/c1ccccn1	40.0	51.9*	0.7	-26.0	38.0
Cn1c(C(=O)OC(C(=O)NC(C)(C)C)c2cccnc2)cc2sccc21 (stereo unspecified)	-53.1	?	0.9	64.4*	15.8

Source: PubChem (Broad Institute)
